pCIP destab – p/CIP-EGFP fusion destabilizers, primary screen, fluorescence, F442A cells; Q05BA5; 16 h; decrease of EGFP signal, % at 10 µM; 290,000 tested, 0.01% active;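 active = EGFP signal decrease of at least 30% at 10 µM or well 3 SD below plate mean, unless failing retest; inactive = the rest, including hits failing retest or dose response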
Target sequence (Q05BA5 1-1403): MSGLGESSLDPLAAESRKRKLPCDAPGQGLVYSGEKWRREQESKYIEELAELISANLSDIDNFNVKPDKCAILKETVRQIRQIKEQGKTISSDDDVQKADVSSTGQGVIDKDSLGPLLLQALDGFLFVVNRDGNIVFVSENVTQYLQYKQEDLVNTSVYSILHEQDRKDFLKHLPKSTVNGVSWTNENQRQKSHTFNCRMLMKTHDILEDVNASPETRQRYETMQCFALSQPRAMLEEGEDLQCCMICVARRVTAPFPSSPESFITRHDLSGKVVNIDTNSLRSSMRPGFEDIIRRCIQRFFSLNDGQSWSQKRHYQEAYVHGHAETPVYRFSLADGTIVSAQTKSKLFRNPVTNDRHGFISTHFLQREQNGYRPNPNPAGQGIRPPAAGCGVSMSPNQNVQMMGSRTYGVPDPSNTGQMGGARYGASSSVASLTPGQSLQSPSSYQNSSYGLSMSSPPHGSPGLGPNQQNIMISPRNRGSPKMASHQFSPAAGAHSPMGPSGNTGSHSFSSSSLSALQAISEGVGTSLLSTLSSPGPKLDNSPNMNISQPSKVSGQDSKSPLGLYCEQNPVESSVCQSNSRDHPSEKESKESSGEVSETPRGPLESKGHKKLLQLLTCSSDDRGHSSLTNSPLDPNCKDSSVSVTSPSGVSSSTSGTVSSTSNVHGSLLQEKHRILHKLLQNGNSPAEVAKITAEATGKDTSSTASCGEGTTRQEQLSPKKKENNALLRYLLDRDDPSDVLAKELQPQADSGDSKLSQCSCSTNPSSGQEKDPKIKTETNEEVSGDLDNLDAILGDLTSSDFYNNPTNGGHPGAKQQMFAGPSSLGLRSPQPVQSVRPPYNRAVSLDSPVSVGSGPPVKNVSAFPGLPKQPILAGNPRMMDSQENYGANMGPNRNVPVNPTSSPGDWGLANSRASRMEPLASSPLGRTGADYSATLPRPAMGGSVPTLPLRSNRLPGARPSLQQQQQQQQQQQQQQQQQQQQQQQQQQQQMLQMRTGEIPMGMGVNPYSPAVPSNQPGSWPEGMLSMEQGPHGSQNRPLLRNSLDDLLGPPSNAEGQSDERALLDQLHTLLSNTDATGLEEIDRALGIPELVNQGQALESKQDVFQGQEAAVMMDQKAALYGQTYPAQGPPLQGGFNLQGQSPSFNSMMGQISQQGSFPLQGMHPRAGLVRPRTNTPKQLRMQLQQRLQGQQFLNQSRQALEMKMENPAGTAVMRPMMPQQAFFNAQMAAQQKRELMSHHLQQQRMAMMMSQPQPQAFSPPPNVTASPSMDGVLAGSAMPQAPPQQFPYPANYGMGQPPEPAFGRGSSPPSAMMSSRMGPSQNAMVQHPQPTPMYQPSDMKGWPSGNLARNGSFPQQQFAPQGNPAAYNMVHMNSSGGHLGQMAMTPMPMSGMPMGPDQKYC
MDM2 E3 inh – MDM2-luciferase reporter signal enhancers, primary screen, MDM2 E3 ligase inhibitor project, cell-based, luminescence, 1536-well. cell-based MDM2 ubiquitination luciferase reporter, 2 h; 0 = plate control, 100 = twice control, blank-subtracted. E3 ubiquitin-protein ligase Mdm2 (Homo sapiens), Q00987. AID 1230, 2008. signal enhancement, % at 5 µM. 210,000 tested, 0.11% active;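 active = signal enhancement of 30% or more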;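 also: luminescence tracks abundance of the self-degrading MDM2-luciferase fusion protein; higher signal means inhibition of MDM2 E3 ligase activity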
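Test system: mammalian cells stably expressing self-ubiquitinating, self-degrading MDM2 E3–luciferase fusion; Amount: 2000 cells in each well; Medium: DMEM; Schedule: 4 h settle plus 2 h compound, 37 °C; Technique: SteadyLite luciferase luminescence after 15 min room-temperature reagent incubation; Benchmarks: plate control and blank wells.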
Hep lipid drop – inhibitors of hepatocyte lipid droplet formation, primary screen, imaging, high-throughput imaging, BODIPY stain; AML12 mouse hepatocytes, oleate lipid droplets; inhibition, % at 6.5 µM; 240,000 tested, 0.4% active; AID 1656, 2009;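 active = lipid droplet intensity inhibited by at least 50%, with more than 500 cells counted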
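Material – mouse AML12 hepatocyte cell line, fixed after treatment · Compound dosing – one dose, 6.5 µM compound · Times – compound with oleate, overnight · Measured by – Image-based BODIPY and DAPI two-channel analysis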
Lipid drop inh – hepatocyte lipid droplet accumulation inhibitors, confirmation, imaging, AML12 mouse hepatocytes, single concentration, high-content; shares compounds with Hep lipid drop; BODIPY lipid droplet imaging; droplets induced with 100 µM oleic acid; inhibition, % at 5.2 µM; 870 tested, 65% active;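 active = inhibition of lipid droplet metric at least 50%, with more than 300 cells in each of four replicates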;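 also: plate controls were DMSO with oleic acid for no effect and 5 µM Triacsin-C for full effect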
AML12 cytotox – AML12 hepatocyte cytotoxicity, counter-screen for hepatic lipid droplet formation project, imaging, DAPI nuclear morphology imaging; 870 tested, 3% active; z-score at 5 µM; shares compounds with Hep lipid drop; AML12 mouse hepatocytes; stronger effect = higher value; cells fed 100 µM oleate overnight; AID 463200, 2010; in the data active = z-score above about 6.3;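 also: compound exposure lasted overnight at 37 °C before fixation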
AML12 tox conf – AML12 hepatocyte cytotoxicity, confirmation, cytotoxicity control for hepatic lipid droplet formation project, cell-based, single concentration. cytotoxicity, % at 50 µM. shares compounds with Hep lipid drop. AML12 mouse hepatocyte viability, ATP luminescence; cells loaded with 100 µM oleic acid. 530 tested, under 10 active;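 active = cytotoxicity above 50% in each of four replicates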;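 also: compound exposure lasted overnight at 37 °C before the ATP read; 0% = DMSO-treated cells and 100% = wells with no cells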
Active calls of the source: *; x = not tested or not shown. The full list was thinned out, with hits kept by preference.

SMILES	pCIP destab	MDM2 E3 inh	Hep lipid drop	Lipid drop inh	AML12 cytotox	others
O=C(c1cc2nc(-c3ccc(F)cc3)cc(C(F)(F)F)n2n1)N1CCCCC1c1cccnc1 (centres undefined)	-18.3	-20.7	-4.6	x	x
Cc1nc2sccn2c(=O)c1S(=O)(=O)NC(C)c1ccccc1 (centres undefined)	-0.1	x	-3.5	x	x
O=C(Cc1ccccc1F)Nc1nc(-c2ccc(F)c(F)c2)cs1	-5.0	x	-29.2	x	x
COc1ccc(N=C2C(=Nc3ccc(OC)cc3)N(c3ccc(OC)cc3)C(=S)N2C)cc1	2.9	-11.1	57.6*	108.9*	0.27	AML12 tox conf=16.3
O=C(CSc1nc2ccccc2o1)Nc1nc(-c2ccccc2)c(-c2ccccc2)s1	7.0	-9.3	60.0*	96.3*	-0.0482	AML12 tox conf=-11.8
COc1ccc(CCNC(=O)COC(=O)/C=C/c2ccc(OCC#N)c(OC)c2)cc1OC	-7.3	-0.9	23.9	x	x
CC(=O)C(=Cc1cn(-c2ccccc2)nc1-c1ccccc1)C(C)=O	15.3	5.4	12.4	x	x
CC(NC(=O)CN(C)S(=O)(=O)c1ccc(Br)s1)c1ccccc1 (centres undefined)	-10.5	x	-1.2	x	x
COc1ccc(CCNC(=O)NCCc2c[nH]c3ccccc23)cc1OC	12.5	x	6.2	x	x
O=C1C(NS(=O)(=O)c2cccs2)=C(N2CCN(c3cccc(C(F)(F)F)c3)CC2)C(=O)c2ccccc21	-13.3	-12.8	51.5*	112.6*	-0.372	AML12 tox conf=11.9
Fc1ccc(-c2nnc(SCc3cccnc3)o2)cc1	-10.3	-11.3	9.9	x	x
CCCc1cc(N2CCN(c3ccccn3)CC2)n2nc(C)c(-c3ccccc3)c2n1	-3.6	-14.0	x	x	x
O=c1cc(Cn2ccnc2)c2cc(O)ccc2o1	0.5	x	-11.1	x	x
CC(=O)Nc1ccc(-c2csc(NC(=O)Cc3cccc(F)c3)n2)cc1	-10.5	x	64.3*	100.5*	0.11	AML12 tox conf=-13.8
COc1ccc(N2C(=O)CC2(C#N)c2ccc(OCc3ccccc3)cc2)cc1 (centres undefined)	0.6	-3.5	-4.6	x	x
O=C(O)CCCC(=O)Nc1ccc(Br)cc1	7.0	-17.2	7.9	x	x
N/C(Cc1cccc2ccccc12)=N\OC(=O)c1ccc(Br)o1	-2.5	-5.1	-9.4	x	x
CCOc1cc(C(=O)Nc2ccc(N3CCN(S(C)(=O)=O)CC3)cc2)cc(OCC)c1OCC	-7.5	-0.3	61.4*	93.0*	0.8	AML12 tox conf=6.9
CCOc1cc(NC(=S)Nc2ccc(Cl)cc2)c(OCC)cc1NC(C)=O	-16.3	-8.7	-7.4	x	x
CCc1ccc(NC(=O)CSc2nnc(C)c(=O)n2N)cc1	5.1	x	58.3*	89.1*	0.195	AML12 tox conf=10.7
COc1ccc(-c2noc(CCCC(=O)NC3CCCCC3)n2)cc1	-20.7	x	-1.4	x	x
O=c1[nH]cnc2sc3c(c12)CN(Cc1ccccc1)CC3	0.5	x	-0.9	x	x
CCOCCCNC(=O)CCS(=O)(=O)Cc1ccc(C)cc1	-15.1	7.3	x	x	x
CC(C)(C)C(=O)Cn1c(=O)n(CC2CCCO2)c(=O)c2ccccc21 (centres undefined)	-1.1	-3.6	54.6*	9.3	-0.424
C=CCn1c(N2CCOCC2)nc2c1c(=O)[nH]c(=O)n2C	13.9	1.2	4.7	x	x
SMILES	pCIP destab	MDM2 E3 inh	Hep lipid drop	Lipid drop inh	AML12 cytotox	others
CCOc1ccc(NC(=O)CSc2nnc(Cn3c(=O)sc4ccccc43)n2C)cc1	-23.4	-6.5	24.9	x	x
CCCSc1nc2cc(S(=O)(=O)N3CCOCC3)ccc2n1CC	1.7	x	3.5	x	x
COc1cc(N2CCCC2)c(OC)cc1/C=C(/C#N)c1ccc(Br)cc1	-191.0	-18.4	2.3	x	x
COc1n[nH]c(C(=O)Nc2cc(F)ccc2C)c1[N+](=O)[O-]	-5.3	-11.5	55.4*	9.2	-0.666
COc1cc(/C=C2\SC(=S)N(CCC(=O)N3CCCCC3)C2=O)cc(OC)c1OC	-11.4	x	x	x	x
CCOc1ccc(CCNC(=O)CN2CCN(Cc3ccccc3C)C2=O)cc1OCC	0.0	3.1	82.6*	107.2*	-0.0591	AML12 tox conf=12.4
COc1ccc(OC)c(NC(=O)c2cc3oc4ccccc4c3cc2O)c1	-4.7	-20.1	108.2*	17.9	0.111
Cc1ccc(-n2nc3c(=O)n(C(C)C(=O)NCCCc4ccccc4)nc(C)c3c2C)cc1 (centres undefined)	3.0	x	43.1	x	x
CC(=O)Nc1ccc(-c2csc(NC(=O)Cc3ccccc3F)n2)cc1	4.2	x	57.7*	74.9*	-0.202	AML12 tox conf=-4.6
Cc1cc(NC(=O)CCCC(=O)Nc2ccc(F)cc2)no1	-4.0	-4.5	4.1	x	x
Cc1cc(NC(=O)CSc2nc3ccccc3c(=O)n2Cc2ccc(F)cc2)no1	-6.7	-15.0	x	x	x
CN1CCN(C2=C(NS(=O)(=O)c3cccs3)C(=O)c3ccccc3C2=O)CC1	-4.0	-8.0	-7.7	x	x
CCc1ccc(C(=O)CSc2nc3cc(S(=O)(=O)N4CCOCC4)ccc3n2CC)cc1	0.0	-1.3	115.2*	21.8	-0.568
CN1C(=O)NC(c2ccccc2[N+](=O)[O-])C2=C1CCCC2=O (centres undefined)	0.6	x	2.6	x	x
COC(=O)CNC(=O)Cc1c(C)n(C(=O)c2ccc(Cl)cc2)c2ccc(OC)cc12	0.6	x	-7.2	x	x
FC(F)(F)c1cc(N2CCOCC2)nc(-c2ccccc2)n1	-19.9	-4.6	-0.2	x	x
Cc1c(NS(=O)(=O)c2ccc3c(c2)NC(=O)CC(=O)N3)cccc1[N+](=O)[O-]	13.8	x	4.6	x	x
O=C(CCNC(=O)C1CCN(S(=O)(=O)c2ccc(F)cc2)CC1)NCc1ccccc1Cl	-17.2	x	50.6*	21.8	-0.597
O=C(N/N=C/c1ccc(OC(F)F)cc1)c1cccc(S(=O)(=O)N2CCOCC2)c1	-15.8	6.2	2.6	x	x
COc1ccc(Cl)cc1NC(=O)Nc1ccc(C(=O)N2CCCC2)cc1	-1.0	x	55.7*	77.1*	-0.606	AML12 tox conf=18.4
Nc1cnc(Nc2ccc(Br)cc2)nc1N	2.5	-10.1	17.4	x	x
CCCC(=O)Nc1nc2c(s1)COc1ccccc1-2	13.8	x	7.3	x	x
COc1ccc(N2C(=O)CC2(/C=C/c2ccccc2OC)C(=O)NC2CCCC2)cc1 (centres undefined)	2.8	-7.8	27.3	x	x
Cc1ccc(NC(=O)c2ccc(OC(=O)C(C)Oc3ccc(Cl)cc3C)cc2)cc1 (centres undefined)	-5.2	4.8	12.4	x	x
O=C(NCc1ccccc1)c1cccc(COc2ccc(Cl)cc2)c1	-13.4	4.1	x	x	x
Cc1ccccc1Cn1nc(C)c(NC(=O)C2c3ccccc3Oc3ccccc32)c1C	5.5	-18.8	80.9*	100.5*	-0.316	AML12 tox conf=-3.8
CC(=O)c1ccc(OCC(=O)Nc2ccccc2N2CCCC2)cc1	4.7	x	-4.6	x	x
NC(=O)c1nsc(C(=O)N(Cc2ccco2)C(C(=O)NCc2ccccc2)c2ccc(O)cc2)c1N (centres undefined)	-7.6	x	-6.5	x	x

High-throughput results from PubChem BioAssay.
